Laboratory results as given in ChEMBL document CHEMBL4513216, “Probing the Open Global Health Chemical Diversity Library for Multistage-Active Starting Points for Next-Generation Antimalarials” (ACS Infect Dis, 2020).

Assay: Toxicity liver stage against HepG2, at 10uM
Assay type: cell-based
Parameters: test concentration 10 uM, cell line HepG2-A16-CD81EGFP
Conditions: human, HepG2-A16-CD81EGFP cells; read-out: INHIBITION
Outline: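 Uninfected HepG2-A16-CD81EGFP cells, 3 × 10^3 per well, 1536-well, plated on prespotted compound at 10 μM final, parasite-free screening media added to match infected plates; puromycin 10 μM positive, DMSO 0.5% negative; run in parallel with 48 h PbLuc assay at 37 °C, 5% CO2; viability by CellTiter-Glo luminescence, normalized to controls.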

Row | SMILES | cytotoxicity at 10 µM
1 | O=C(c1cc(-c2cccs2)nc2ccccc12)N1CCN(CCO)CC1 | -53.2%
2 | Cc1csc(C(=O)NCCN2CCC(c3cccs3)CC2)c1 | 2.03%
3 | COc1ncc(NS(=O)(=O)c2ccc(OC)c(C)c2)c(OC)n1 | 34.8%
4 | O=C(NC[C@H]1C[C@@H]2CN(C(=O)c3ccno3)C[C@@H]2O1)C1CCC1 | -5.21%
5 | Cn1cnc2c1C(C(=O)N1CCCO1)N(C(=O)c1ccccc1)CC2 (stereo not drawn) | -0.234%
6 | COCC(=O)N1CCC2(CC1)CC(OC)CO2 (stereo not drawn) | -1.56%
7 | O=C(c1ccco1)N1CC[C@@H]2O[C@@H](COCC3CCOCC3)CC[C@@H]21 | 1.95%
8 | CN(C)CC(=O)N1CCc2ncnc(-c3ccsc3)c2CC1 | -12.3%
9 | CCn1ncc2c1C(COC)CN(Cc1cnn(C)c1)C2 (stereo not drawn) | 1.49%
10 | CO[C@H]1CN(Cc2ccccc2F)[C@@H]2CCCO[C@H]12 | -0.0925%
11 | Cn1cc(CN2CC[C@]3(C[C@H](OCc4ccccn4)CO3)C2)cn1 | -1.08%
12 | CSC1=Nc2c(cnn2-c2ccc(C)cc2)C2=NCCCN12 | 10.3%
13 | O=C(Cn1nc2c(cc1=O)CCCC2)NC(C(=O)O)c1ccccc1 (stereo not drawn) | 5.7%
14 | Cc1nn(C)cc1CN(C)C(=O)c1ccncc1 | -5.51%
15 | Cc1c2nnn(CC(=O)N(C)C)c(=O)c2nn1C | -4.26%
16 | COc1cc(C(=O)NCC2(N(C)C)CCN(C)CC2)c2ccccc2n1 | -0.356%
17 | Cc1csc(Nc2cc(C3CN(c4ccncn4)C3)nc(C)n2)n1 | 11.6%
18 | Cc1cccc(Nc2ccc(C3CCCCN3)cn2)n1 (stereo not drawn) | -1.93%
19 | Cc1nc(C2CN(Cc3scnc3C)CCO2)cc(N(C)C)n1 (stereo not drawn) | -12.3%
20 | CC(C)Oc1ccc(CN2CCC(c3n[nH]c4ncccc34)CC2)cc1 | -21.4%
21 | Cc1cc(C)nc(N2CCCC(c3cccc(-n4ccnc4)n3)C2)n1 (stereo not drawn) | -0.252%
22 | Nc1cc(CCC2CN(Cc3ccc4c(c3)OCCO4)CCO2)ccn1 (stereo not drawn) | 15.8%

Row | SMILES | cytotoxicity at 10 µM
23 | Cc1cc(C)c(CN2CCCC23Cc2ccccc2CNC3=O)c(C)c1 (stereo not drawn) | 10.8%
24 | Cc1ccc(CN2CCS(=O)(=O)C(C)(C)C2)cc1C | 1.05%
25 | CC(C)OCc1ccccc1CNC(=O)C(C)(C)C | -8.11%
26 | CSCCC(=O)N1CCN(CC(C)O)CC1 (stereo not drawn) | -5.64%
27 | NC(=O)c1cncc(N2CCN(Cc3ccc(F)cc3Cl)CC2)n1 | 11.8%
28 | CC(NC(=O)NC1CCN(Cc2ccncc2)CC1)c1ccccc1F (stereo not drawn) | -17.8%
29 | O=C(CCc1nc(-c2ccsc2)no1)NCC1CCN(C2CC2)C1 (stereo not drawn) | 3.23%
30 | CC(CNC(=O)c1cnccn1)Oc1ccc(F)cc1 (stereo not drawn) | -2.55%
31 | O=C(c1ccc(F)cc1Cl)N1CCn2c(nnc2C(F)(F)F)C1 | -6.7%
32 | CCc1cnc(CN(C)C(=O)NC2CCN(C)C2=O)s1 (stereo not drawn) | -0.786%
33 | Cc1[nH]ncc1CCCNC(=O)Nc1ccc2c(c1)OC1(CCCC1)O2 | 18.6%
34 | CC(NC(=O)N(C)Cc1cccc(OC(F)F)c1)c1nncn1C (stereo not drawn) | -2.69%
35 | Cc1ccc(C(=O)Nc2cc(C(N)=O)ccc2N2CCCCC2)cc1F | 2.13%
36 | CC(C)NC(=O)CCN1CCC(C(=O)c2cc(F)ccc2F)CC1 | -25%
37 | COc1cccc(CN(C)CC2=Nc3ccccc3S(=O)(=O)N2)c1 | 36.4%
38 | COCc1ccccc1CNC(=O)CN1CCC2(CCOC2)C1 (stereo not drawn) | -61%
39 | COc1ccc(C(C)Nc2cnn(C)c(=O)c2Cl)cc1OC (stereo not drawn) | 18.7%
40 | COCCS(=O)(=O)NC(C)c1ccc(-n2nc(C)cc2C)cc1 (stereo not drawn) | 1.91%
41 | O=S(=O)(Cc1ccc(F)cc1)NCc1nnc2n1CCC2 | 3.82%
42 | COc1ccc(C(C)N2CCC(CNC(C)=O)CC2)cc1Cl (stereo not drawn) | -51.5%
43 | CC(=O)N1CCC(NS(=O)(=O)c2cccnc2)CC1 | -2.73%
44 | N#Cc1ccc(NC2CCN(c3ncccn3)CC2)cc1C(F)(F)F | 27.5%

Row | SMILES | cytotoxicity at 10 µM
45 | COCCNC(=O)C[C@@H]1COC[C@H]2CN(C(=O)C3CCOCC3)C[C@@H]12 | -94.8%
46 | COc1cc(N2CCN(CC3CC3)c3nc(C)ccc3C2)ncn1 | -101%
47 | Cn1cc(C2COC3(CCN(C(=O)c4ccsc4)CC3)C2)cn1 (stereo not drawn) | -67%
48 | Cc1cc(C(=O)N2CC[C@@]3(C[C@@H](NS(C)(=O)=O)CCO3)C2)no1 | -61.1%
49 | CO[C@H]1CCN(Cc2nccs2)C[C@@H]1Cc1ccccc1 | -71.9%
50 | CCO[C@@H]1CCN(C(=O)c2ccnnc2)[C@@H]1Cc1cnn(C)c1 | -62.8%
51 | CCCn1c(C)c(CC(=O)NCCC(N)=O)c2c1CC(C)(C)CC2=O | 9.36%
52 | O=C1NC2(CCN(Cc3ccccc3Cl)CC2)CC1c1ccccc1 (stereo not drawn) | -49.2%
53 | CC(C)c1cc(C(=O)NCC2CCCN(c3ncccn3)C2)n(C)n1 (stereo not drawn) | 17.2%
54 | CN(C)c1nc2c(c(N(C)Cc3n[nH]c4c3CCCC4)n1)CCNCC2 | 3.2%
55 | CCO[C@H]1C[C@@H](O)C12CCN(C1CCN(c3ccccc3C)CC1)CC2 | 9.9%
56 | CCc1c(C)nc(N)nc1NCCSCc1[nH]cnc1C | 4.5%
57 | CCC(Nc1nc(C)nc2onc(C)c12)c1nc(C)c(C)s1 (stereo not drawn) | 37.2%
58 | COCCC1(C(=O)O)CCCN(C(=O)c2cc(C)oc2C)C1 (stereo not drawn) | -5.89%
59 | CCc1c(C)nc(N)nc1N1CCCC(c2nc(CCOC)no2)C1 (stereo not drawn) | 31.5%
60 | COc1ccc(C(=O)C2CCCN(Cc3cc(C)n[nH]3)C2)c(OC)c1 (stereo not drawn) | -6.77%
61 | CSCCc1c(-c2ccccc2)ncn1CC(C)(C)N1CCOCC1 | -47.4%
62 | Cc1ccsc1CN(C)Cc1ncccc1C(=O)O | -2.55%
63 | O=C(c1cnc2c(c1)CCC2)N1CCCC(CO)(CC2CC2)C1 (stereo not drawn) | -42.1%
64 | O=C1N(Cc2ccc(F)c(F)c2)CCCC1(O)CNCC1CCCCC1 (stereo not drawn) | 10.5%
65 | O=C(NCCN1CCc2ccccc21)c1cc(-c2ccc(O)cc2)n[nH]1 | 1.91%
66 | COc1cccc(CCC2CCCN(C(=O)c3ccc(OC)o3)C2)c1 (stereo not drawn) | 9.9%

Row | SMILES | cytotoxicity at 10 µM
67 | CC(C)(CNc1cccc(Cl)c1)NC(=O)C1CCCN(CC(N)=O)C1 (stereo not drawn) | -1.46%
68 | CC(C)N1CCCC2(CCN(Cc3noc(C4CCCC4)n3)C2)C1=O (stereo not drawn) | 2.24%
69 | Cc1ccc(Oc2ncccc2CNS(=O)(=O)N2CCOCC2)cn1 | 9.83%
70 | O=C1N(Cc2cccc(F)c2F)CCCC1(O)CNCC1CCCCC1 (stereo not drawn) | -1.29%
71 | CNC(=O)c1cn2cc(-c3ccc(F)cc3)n(CC=C(C)C)c(=O)c2n1 | -52.2%
72 | Cc1nn(C)c(C)c1-c1ccnc(N(C)Cc2nc(C(C)C)no2)n1 | 20.6%
73 | CC(CN1CCC2(CC1)N=C(c1cccnc1)NC2=O)c1ccccc1 (stereo not drawn) | 4.5%
74 | COC[C@@]12CC[C@@H](N3CCOCC3)C[C@H]1CCN(c1cc(C)ccn1)C2 | -3.53%
75 | CC(C)c1ccc(NC2CCCN(Cc3ccncc3)C2)cc1 (stereo not drawn) | -10.8%
76 | CN(Cc1ccno1)C(=O)c1cccc(CC2CCNCC2)c1 | -15.9%
77 | CCc1ccccc1OCCN(C)C(=O)CCN1CCCCO1 | -57.1%
78 | CN(CC1(CO)CC1)C(=O)C1CCC(=O)N(Cc2ccc(Cl)cc2)C1 (stereo not drawn) | -5.14%
79 | CCc1cc(N2CCC3(CCCNC3=O)C2)nc(N2CCOCC2)n1 (stereo not drawn) | -0.28%
80 | Cc1cc(=O)n(CC(=O)NC2CCCCC2)c2ccccc12 | 0.126%
81 | Cc1c(C(=O)N2CCC(N3CCCCC3)CC2)n(C)c2ccc(Cl)cc12 | -63.8%
82 | COCCN1CCCC2(CCN(c3ncnc(C)c3C)C2)C1=O (stereo not drawn) | 33.4%
83 | COc1cc(CN2CCCC2)ccc1Oc1ccc2c(c1)CC(CN)O2 (stereo not drawn) | -7.79%
84 | CC(=O)c1ccc(N2CCCC(CO)(CCOc3ccccc3)C2)nc1 (stereo not drawn) | 3.15%
85 | Cn1c(CN2CCCC2)nnc1C1CCCN(C(=O)C2CCOCC2)C1 (stereo not drawn) | -17%
86 | O=C(O)CC(NC(=O)c1ccccc1OC(F)F)c1cccs1 (stereo not drawn) | -10.8%
87 | CCOCCCn1c(NC(=O)c2scnc2C)nc2ccccc21 | 5.9%
88 | Cc1nccn1CC1CCCN1CCCc1nc(-c2cccs2)no1 (stereo not drawn) | -1.84%

Row | SMILES | cytotoxicity at 10 µM
89 | Cc1nc(CN(C)C2CCN(Cc3ccc4ccccc4n3)C2)no1 (stereo not drawn) | -2.23%
90 | CCOc1ccc(N(CC(=O)c2ccccc2)C2=NCCCCC2)cc1 | -2.02%
91 | Clc1ccc(C2(CNC3=NCCN3)CCCC2)cc1 | 14.4%
92 | Cc1ccc(CN(CCCn2ccnc2)Cc2c[nH]nc2C(C)(C)C)s1 | -3.91%
93 | CCOC(=O)c1ccccc1NC(=O)CN(C)Cc1ccccc1Cl | -5.65%
94 | COc1ccccc1CNC(C)c1ccc(-n2ccnc2)cc1 (stereo not drawn) | 5.25%
95 | COCCC(=O)N1CC2(CCN(Cc3ccccc3Cl)CC2)C1 | -73.1%
96 | CN(C)CCN1CCCC12CCN(Cc1nccn1C)CC2 | -99.1%
97 | CCCN1CCC2(C1)c1ccccc1S(=O)(=O)N2Cc1ccccc1 (stereo not drawn) | 16.7%
98 | CN(C)C(=O)CN1CCC2(COCc3cnc(-c4cccnc4)nc32)C1 (stereo not drawn) | -115%
99 | Fc1cccc(CNCC2OCCc3cn(CC4CCOCC4)nc32)c1 (stereo not drawn) | -77.1%
100 | Cc1ccc(CN2CC[C@@H]3[C@H]2CCC(=O)N3Cc2ccncc2)s1 | -65.6%
101 | CN(C)CCN1C(=O)CC[C@@H]2[C@H]1CCN2C(=O)c1ccc(C#N)cc1 | -7.82%
102 | COc1cc(N2C[C@@H]3COC[C@]3(COCc3ccccn3)C2)ncn1 | -73.2%
103 | c1cncc(N2CCCn3nnc(CN4CCCCC4)c3C2)c1 | 1.24%
104 | Fc1ccc(CN2C[C@@H]3OCCN(CC4CCCO4)[C@@H]3C2)cc1 (stereo partly drawn) | -86.3%
105 | OC1(Cn2ccc3ncccc32)CCN(Cc2ccccc2F)CC1 | -5.33%
106 | O=C(c1ccc(F)c(Cl)c1)N1C[C@H]2CC[C@@H](C1)N(Cc1ccccc1)C2 | -8.28%
107 | CCNc1c(NC(=O)NCCOC)c(=O)oc2ccccc12 | -2.89%
108 | CC1(C)[C@@H]2CC=C(CN3CCCn4nc(C(=O)NCCO)cc4C3)[C@H]1C2 | -40.3%
